# Results: ChEMBL document CHEMBL1649338, “Synthesis of lakshminine and antiproliferative testing of related oxoisoaporphines” (J Nat Prod, 2010)
# Calls of active or inactive are those of the source. The rule behind the calls is not given here.
# Columns and labels:
# SK-MES-1 = experiment: Antiproliferative activity against human SKMES1 cells by MTT assay; format: functional, cell-based
# Summary of the method: (§1)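 Cells were grown in medium with 10% heat-inactivated FBS, penicillin G and streptomycin, and were plated in 96-well plates. One day after seeding, they were exposed for 72 h to 0–100 µM compound (DMSO stock diluted in complete medium, final DMSO 1%). Viability was read by MTT reduction. IC50 values came from fitting the dose-response curves to a sigmoidal model.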
# [1] = (§2) Antiproliferative activity against human HTB-58 cells by MTT assay; format: functional, cell-based; summary of the method: as §1
# [2] = Antiproliferative activity against human CRL1739 cells by MTT assay; format: functional, cell-based; summary of the method: as §1
# J82 = experiment: Antiproliferative activity against human J82 cells by MTT assay; format: functional, cell-based; summary of the method: as §1
# [3] = (§3) Antiproliferative activity against human HTB-1 cells by MTT assay; format: functional, cell-based; summary of the method: as §1
# AGS = experiment: Antiproliferative activity against human AGS cells by MTT assay; format: functional, cell-based; summary of the method: as §1
# HTB-58 = experiment: as §2; format: functional, cell-based; summary of the method: as §1
# [4] = Antiproliferative activity against human CCL171 cells by MTT assay; format: cell-based; summary of the method: as §1
# HTB-1 = experiment: as §3; format: functional, cell-based; summary of the method: as §1
# MRC5 = experiment: Antiproliferative activity against human MRC5 cells by MTT assay; format: cell-based; summary of the method: as §1
SMILES,IC50 (SK-MES-1),IC50 [1],IC50 [2],IC50 (J82),IC50 [3],IC50 (AGS),Activity (SK-MES-1),Activity (HTB-58),Activity [4],Activity (J82),Activity (HTB-1),Activity (MRC5)
COc1cc2c3c(c1[N+](=O)[O-])CCN=C3c1ccccc1C2=O,> 2.09 µM,> 2.09 µM,> 2.09 µM,> 2.09 µM,> 2.09 µM,> 2.09 µM,–,–,–,–,–,–
COc1ccc2c(c1)C(=O)c1c(NCCc3ccc(O)cc3)c(OC)cc3ccnc-2c13 [DAURIOXOISOPORPHINE A],> 3 µM,> 3 µM,> 3 µM,> 3 µM,> 3 µM,> 3 µM,–,–,–,–,–,–
COc1cc2ccnc3c2c(c1N)C(=O)c1ccccc1-3 [LAKSHMININE],> 2.09 µM,> 2.09 µM,> 2.09 µM,> 2.09 µM,> 2.09 µM,> 2.09 µM,–,–,–,–,–,–
CNc1c(OC)cc2ccnc3c2c1C(=O)c1cc(OC)ccc1-3 [DAURIOXOISOAPORPHINE C],> 2.09 µM,> 2.09 µM,> 2.09 µM,> 2.09 µM,> 2.09 µM,> 2.09 µM,–,–,–,–,–,–
COc1ccc2c(c1)C(=O)c1c(NCCc3ccc(O)cc3)c(OC)c(OC)c3ccnc-2c13 [TYRAMINOPORPINE],> 2.09 µM,> 2.09 µM,> 2.09 µM,> 2.09 µM,> 2.09 µM,> 2.09 µM,–,–,–,–,–,–
COc1cc2c3c(nccc3c1N)-c1ccccc1C2=O,> 2.09 µM,> 2.09 µM,> 2.09 µM,> 2.09 µM,> 2.09 µM,> 2.09 µM,–,–,–,–,–,–
COc1cc2c3c(c1)C(=O)c1ccccc1C3=NCC2,> 2.09 µM,> 2.09 µM,> 2.09 µM,> 2.09 µM,> 2.09 µM,> 2.09 µM,–,–,–,–,–,–
COc1cc2c3c(nccc3c1[N+](=O)[O-])-c1ccccc1C2=O,–,–,4.5 µM,–,–,4.5 µM,inactive,inactive,Non-toxic,inactive,inactive,Non-toxic
COc1cc2c3c(nccc3c1)-c1ccccc1C2=O,> 2.09 µM,> 2.09 µM,> 2.09 µM,> 2.09 µM,> 2.09 µM,> 2.09 µM,–,–,–,–,–,–
COc1ccc2c(c1)C(=O)c1c(N)c(OC)c(OC)c3ccnc-2c13 [DAURIOXOISOPORPHINE B],> 3 µM,> 3 µM,> 3 µM,> 3 µM,> 3 µM,> 3 µM,–,–,–,–,–,–
COc1cc2ccnc3c2c(c1[N+](=O)[O-])C(=O)c1ccccc1-3,> 2.09 µM,> 2.09 µM,> 2.09 µM,> 2.09 µM,> 2.09 µM,> 2.09 µM,–,–,–,–,–,–
COc1cc2c3c(c1[N+](=O)[O-])C(=O)c1ccccc1C3=NCC2,> 2.09 µM,> 2.09 µM,> 2.09 µM,> 2.09 µM,> 2.09 µM,> 2.09 µM,–,–,–,–,–,–
